Experimental findings from ChEMBL document CHEMBL1148787, “Novel substituted (pyridin-3-yl)phenyloxazolidinones: antibacterial agents with reduced activity against monoamine oxidase A and increased solubility” (J Med Chem, 2007) are described below.

pIC50, pKi: −log10 of the molar value. Converted amounts (≈) assume the structure as drawn.

A short description of data set [1]: Half life in Wistar rat at 10 mg/kg, iv. The class given is ADME, organism-based. Also on record: dose 10 mg/kg, route intravenous. The settings on record: in vivo. The essentials:
(§1)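 Groups of three Wistar Han rats; bolus injection via cannulated jugular vein at 2 or 10 mg/kg. Serial 200 µL whole-blood samples at time intervals; plasma levels by LC-MS/MS; parameters by noncompartmental analysis.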

Data set [2] in a line: Clearance in Wistar rat at 10 mg/kg, iv. Also on record: dose 10 mg/kg, route intravenous. The class given is ADME, organism-based. The settings on record: in vivo. Summed up:
as §1

A short description of data set [3]: Volume of distribution in Wistar rat at 10 mg/kg, iv. Also on record: dose 10 mg/kg, route intravenous. The settings on record: in vivo, read-out: Vdss. The format is ADME, organism-based. The essentials:
as §1

For the next data set, the system named is Staphylococcus aureus. Put plainly: Antibacterial activity against methicillin-susceptible Staphylococcus aureus AP601055. The class given is functional. The essentials:
(§2)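 CLSI broth microdilution, 64 to 0.06 µg/mL, 2% DMSO final. Media: S. aureus, Mueller Hinton broth; H. influenzae, MHB plus 0.5% yeast extract, 15 µg/mL hematin, 1.5 µg/mL NAD; S. pneumoniae, MHB plus 0.65% lysed horse blood. 35 °C, aerobic (S. aureus) or 5% CO2.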

The test system of data set [4] is Streptococcus pneumoniae. The experiment in a line: Antibacterial activity against penicillin-susceptible Streptococcus pneumoniae AP671401. The format is functional. Summed up:
as §2

For data set [5], the system named is Streptococcus pneumoniae. The experiment in a line: Antibacterial activity against linezolid-resistant Streptococcus pneumoniae. The class given is functional. The essentials: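 Broth microdilution per CLSI guidelines. Compounds were dissolved in 100% DMSO and diluted to 2% DMSO (v/v), 64 to 0.06 µg/mL, in 2.2% (w/v) Mueller Hinton broth with 0.65% (v/v) lysed horse blood. Plates were incubated at 35 °C in 5% CO2 and read at 620 nm.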

A further data set relates to Haemophilus influenzae. The experiment in a line: Antibacterial activity against Haemophilus influenzae ATCC 51907. The class given is functional. The essentials:
as §2

Data set [6] in a line: Solubility by nephelometric analysis. The format is physicochemical. The essentials: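 Nephelometry after diluting compounds into the MAO-A assay mixture (100 mM potassium phosphate, pH 7.4).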
For data set [7], the target named is T1, Amine oxidase [flavin-containing] A (Homo sapiens, UniProt P21397).
T1 sequence (P21397 whole entry): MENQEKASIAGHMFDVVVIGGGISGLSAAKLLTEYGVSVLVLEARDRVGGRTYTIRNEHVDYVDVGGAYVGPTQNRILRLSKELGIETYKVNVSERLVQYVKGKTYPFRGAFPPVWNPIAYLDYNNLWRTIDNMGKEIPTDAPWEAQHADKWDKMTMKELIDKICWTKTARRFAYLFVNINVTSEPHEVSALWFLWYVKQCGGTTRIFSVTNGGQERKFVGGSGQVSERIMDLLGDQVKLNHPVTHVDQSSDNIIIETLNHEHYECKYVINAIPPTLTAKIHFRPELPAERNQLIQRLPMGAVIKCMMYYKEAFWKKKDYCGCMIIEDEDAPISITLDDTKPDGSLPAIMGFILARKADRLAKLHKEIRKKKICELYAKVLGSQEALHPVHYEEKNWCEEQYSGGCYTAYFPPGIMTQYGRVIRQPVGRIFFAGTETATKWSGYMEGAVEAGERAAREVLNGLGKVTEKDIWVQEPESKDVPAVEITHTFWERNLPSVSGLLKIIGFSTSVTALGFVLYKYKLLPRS
Put plainly: Inhibition of human liver MAOA expressed in yeast.

The nature of data set [8]: AUC in Wistar rat at 10 mg/kg, iv. Also on record: dose 10 mg/kg, route intravenous. To be noted: plasma. The class given is ADME, organism-based. Summed up:
as §1

Another data set concerns the target T2, Cytochrome P450 1A2 (Homo sapiens, UniProt P05177).
T2 sequence (P05177 whole entry): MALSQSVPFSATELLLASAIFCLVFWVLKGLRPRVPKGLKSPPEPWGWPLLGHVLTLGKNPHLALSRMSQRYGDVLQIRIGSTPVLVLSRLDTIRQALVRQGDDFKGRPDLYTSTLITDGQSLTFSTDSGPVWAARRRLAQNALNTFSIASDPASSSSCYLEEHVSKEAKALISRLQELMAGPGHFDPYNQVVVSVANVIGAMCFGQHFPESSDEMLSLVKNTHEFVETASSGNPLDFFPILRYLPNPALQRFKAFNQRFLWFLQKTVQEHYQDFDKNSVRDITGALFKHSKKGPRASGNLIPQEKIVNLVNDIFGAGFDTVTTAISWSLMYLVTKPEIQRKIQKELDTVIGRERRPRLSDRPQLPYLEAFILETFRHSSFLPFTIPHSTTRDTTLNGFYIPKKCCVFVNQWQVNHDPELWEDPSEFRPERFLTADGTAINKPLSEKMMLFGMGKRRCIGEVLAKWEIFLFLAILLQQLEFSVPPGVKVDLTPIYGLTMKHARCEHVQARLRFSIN
The experiment in a line: Inhibition of human recombinant CYP1A2. The class given is ADME. Summed up: (§3)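 Recombinant human P450s, compound at 0.2-20 µM; fluorogenic substrates: 3-cyano-7-ethoxycoumarin (1A2), 7-methoxy-4-trifluoromethylcoumarin (2C9, 2C19), 7-methoxy-4-(aminomethyl)coumarin (2D6). Fluorescence detection; IC50 determined.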

Another data set concerns the target Cytochrome P450 2C9 (Homo sapiens, UniProt P11712). Put plainly: Inhibition of human recombinant CYP2C9. The format is ADME. Summed up:
as §3

Another data set addresses Cytochrome P450 2C19 (Homo sapiens, UniProt P33261). The experiment in a line: Inhibition of human recombinant CYP2C19. The format is ADME. The essentials: as §3
The next data set addresses Cytochrome P450 2D6 (Homo sapiens, UniProt P10635). Put plainly: Inhibition of human recombinant CYP2D6. The class given is ADME. The essentials: as §3
The target in another data set is Cytochrome P450 3A4 (Homo sapiens, UniProt P08684). Put plainly: Inhibition of human recombinant CYP3A4. The class given is ADME.
For a further data set, the species on record is Homo sapiens. The experiment in a line: Protein binding in human plasma. The settings on record: read-out: PPB (converted).
Data set [9] can be described thus: Oral bioavailability in Wistar rat at 10 mg/kg, po. The class given is ADME, organism-based. The settings on record: in vivo. Summed up:
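Wistar Han rats, groups of three; 10 mg/kg given by oral gavage, compared against iv dosing. Serial whole-blood sampling, plasma drug by LC-MS/MS, noncompartmental pharmacokinetic analysis.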

Cytochrome P450 3A4, sequence (P08684 whole entry): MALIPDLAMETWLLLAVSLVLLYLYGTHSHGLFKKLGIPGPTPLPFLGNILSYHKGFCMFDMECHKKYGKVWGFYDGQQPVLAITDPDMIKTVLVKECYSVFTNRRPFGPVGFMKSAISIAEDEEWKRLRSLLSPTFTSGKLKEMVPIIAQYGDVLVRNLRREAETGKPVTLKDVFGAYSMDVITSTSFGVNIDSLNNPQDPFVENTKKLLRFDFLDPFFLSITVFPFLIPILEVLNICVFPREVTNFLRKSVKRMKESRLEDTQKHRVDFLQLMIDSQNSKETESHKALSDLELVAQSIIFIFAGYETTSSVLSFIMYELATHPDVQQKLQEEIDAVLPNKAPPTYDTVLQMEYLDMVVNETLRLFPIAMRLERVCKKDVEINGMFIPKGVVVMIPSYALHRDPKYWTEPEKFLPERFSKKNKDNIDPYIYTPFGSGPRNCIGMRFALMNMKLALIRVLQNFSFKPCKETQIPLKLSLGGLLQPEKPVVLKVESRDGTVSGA
Cytochrome P450 2C19, sequence (P33261 whole entry): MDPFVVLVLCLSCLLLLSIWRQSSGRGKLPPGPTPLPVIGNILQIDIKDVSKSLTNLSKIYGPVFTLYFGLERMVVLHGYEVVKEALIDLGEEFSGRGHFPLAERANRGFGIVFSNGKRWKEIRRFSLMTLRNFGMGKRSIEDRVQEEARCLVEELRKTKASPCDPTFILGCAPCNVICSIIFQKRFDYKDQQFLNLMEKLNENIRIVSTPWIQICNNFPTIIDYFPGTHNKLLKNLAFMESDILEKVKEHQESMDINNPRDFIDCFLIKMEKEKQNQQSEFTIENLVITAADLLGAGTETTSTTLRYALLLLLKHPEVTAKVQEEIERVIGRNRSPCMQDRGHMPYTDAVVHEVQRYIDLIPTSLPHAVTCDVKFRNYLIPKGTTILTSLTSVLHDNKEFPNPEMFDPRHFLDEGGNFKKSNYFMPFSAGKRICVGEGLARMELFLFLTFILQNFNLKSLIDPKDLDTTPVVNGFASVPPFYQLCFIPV
Cytochrome P450 2C9, sequence (P11712 whole entry): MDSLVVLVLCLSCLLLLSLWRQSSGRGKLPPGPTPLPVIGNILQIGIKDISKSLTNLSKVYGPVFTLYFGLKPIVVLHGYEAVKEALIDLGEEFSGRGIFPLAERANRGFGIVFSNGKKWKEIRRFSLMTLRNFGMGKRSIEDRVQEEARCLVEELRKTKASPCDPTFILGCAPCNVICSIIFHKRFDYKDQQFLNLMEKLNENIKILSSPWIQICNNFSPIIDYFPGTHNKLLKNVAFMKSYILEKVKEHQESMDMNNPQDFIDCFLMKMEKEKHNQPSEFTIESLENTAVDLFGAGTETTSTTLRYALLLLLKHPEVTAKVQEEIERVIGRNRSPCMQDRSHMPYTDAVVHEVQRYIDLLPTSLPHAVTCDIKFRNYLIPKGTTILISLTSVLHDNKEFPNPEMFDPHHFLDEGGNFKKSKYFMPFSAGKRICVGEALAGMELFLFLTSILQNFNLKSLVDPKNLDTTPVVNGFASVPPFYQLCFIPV
Cytochrome P450 2D6, sequence (P10635 whole entry): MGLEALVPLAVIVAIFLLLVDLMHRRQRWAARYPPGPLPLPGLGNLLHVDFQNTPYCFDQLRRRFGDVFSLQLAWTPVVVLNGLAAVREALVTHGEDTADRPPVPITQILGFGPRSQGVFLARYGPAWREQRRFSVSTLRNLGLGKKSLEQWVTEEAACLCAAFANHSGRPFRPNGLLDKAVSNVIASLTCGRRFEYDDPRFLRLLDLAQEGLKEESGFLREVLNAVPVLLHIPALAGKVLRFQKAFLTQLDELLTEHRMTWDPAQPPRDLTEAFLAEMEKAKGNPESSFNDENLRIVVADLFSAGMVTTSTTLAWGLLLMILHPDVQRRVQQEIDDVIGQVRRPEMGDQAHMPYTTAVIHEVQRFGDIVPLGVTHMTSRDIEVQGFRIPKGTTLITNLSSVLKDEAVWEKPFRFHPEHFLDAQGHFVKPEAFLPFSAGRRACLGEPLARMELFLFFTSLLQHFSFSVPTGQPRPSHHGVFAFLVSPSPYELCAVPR

A word on the half-life: it is the time in which the quantity being followed falls by half. Read a high half-life as slow decline. For orientation: clearance means the rate of elimination divided by the concentration. The term solubility (kinetic) denotes solubility judged after dilution from a stock solution rather than from solid. One may read the pKi as the Ki on a negative log10 scale, so that one unit is a factor of ten. A high value points to a small Ki. Usually AUC stands for concentration integrated over time. Read a low AUC as low exposure. Take `O=C(CC1CCNCC1)c1ccc(-c2ccc(N3C[C@H](Cn4ccnn4)OC3=O)cc2F)cn1`: the half-life in data set [1] is 2.4 h. Besides, in data set [2], the clearance was determined as 11.8 L/h/kg. Also, the Vd in data set [3] came out at 15 L/kg. Moreover, the MIC in the data set on Staphylococcus aureus was 1 mg/L (≈ 2.15 µM); against Streptococcus pneumoniae [4] it was 0.13 mg/L (≈ 0.28 µM); in the data set on Streptococcus pneumoniae [5], 0.5 mg/L (≈ 1.08 µM); with Haemophilus influenzae, 8 mg/L (≈ 17.2 µM). The same compound registered a solubility (kinetic) in data set [6] greater than 400 µM. Besides, in [7], the pKi was 4.55. In data set [8], the exposure (AUC) turned out to be 0.8 µg·h/mL.

The pIC50 is −log10 of the IC50, conventionally taken in molar units. `Cc1cn(CC(=O)c2ccc(-c3ccc(N4C[C@H](Cn5ccnn5)OC4=O)cc3F)cn2)cn1` had a clearance in [2] greater than 6 L/h/kg. For the same compound, the MIC in the data set with Staphylococcus aureus was 0.5 mg/L (≈ 1.08 µM); in the data set on Streptococcus pneumoniae [4], less than 0.06 mg/L; against Streptococcus pneumoniae [5] it was 0.5 mg/L (≈ 1.08 µM); against Haemophilus influenzae, 2 mg/L (≈ 4.33 µM). Further, in data set [6], the solubility (kinetic) was 12.5 µM (≈ 5.77 µg/mL). Also, in [7], the pKi was less than 5.25. The pIC50 on Cytochrome P450 1A2, at Cytochrome P450 2C9, at Cytochrome P450 2C19, on Cytochrome P450 2D6 and at Cytochrome P450 3A4 was less than 4.70 throughout. Besides, the fraction unbound in the data set filed under Homo sapiens was 0.31.

One may read the bioavailability as the share of a dose that reaches the circulation, judged against a reference dose that is usually intravenous. A higher bioavailability goes with much systemic uptake. In turn, `Cc1nccn1CC(=O)c1ccc(-c2ccc(N3C[C@H](Cn4ccnn4)OC3=O)cc2F)cn1` showed a half-life in [1] of 0.4 h. In data set [2], this compound displayed a clearance of 3.72 L/h/kg. The Vd in data set [3] amounted to 0.3 L/kg. Also, the MIC was 0.5 mg/L (≈ 1.08 µM) against Staphylococcus aureus, 0.13 mg/L (≈ 0.282 µM) in the data set on Streptococcus pneumoniae [4], 0.5 mg/L (≈ 1.08 µM) against Streptococcus pneumoniae [5] and 2 mg/L (≈ 4.33 µM) with Haemophilus influenzae. Besides, the kinetic solubility in data set [6] was 200 µM (≈ 92.3 µg/mL). The same compound gave a pKi in [7] of less than 4.05. The pIC50 on Cytochrome P450 1A2, on Cytochrome P450 2C9, at Cytochrome P450 2C19, at Cytochrome P450 2D6 and on Cytochrome P450 3A4 was less than 4.70 each time. This compound also registered an area under the curve (AUC) in [8] of 1.2 µg·h/mL. In data set [9], this compound displayed a bioavailability of 100%. Further, in the data set filed under Homo sapiens, the fraction unbound is 0.25.

`O=C(c1ccc(-c2ccc(N3C[C@H](Cn4ccnn4)OC3=O)cc2F)cn1)C1CCNCC1` had a half-life in data set [1] of 2.4 h. The clearance in data set [2] worked out at 2.28 L/h/kg. The Vd in data set [3] stood at 3.8 L/kg. For the same compound, the MIC is 0.5 mg/L (≈ 1.11 µM) against Staphylococcus aureus, 0.13 mg/L (≈ 0.289 µM) against Streptococcus pneumoniae [4], 0.5 mg/L (≈ 1.11 µM) in the data set with Streptococcus pneumoniae [5] and 4 mg/L (≈ 8.88 µM) with Haemophilus influenzae. This compound showed a solubility (kinetic) in [6] of 100 µM (≈ 45 µg/mL). The compound also gave a pKi in data set [7] of less than 4.36. Besides, the AUC in [8] is 4 µg·h/mL.

Take `O=C1O[C@@H](Cn2ccnn2)CN1c1ccc(-c2ccc(C(O)CN3CCOCC3)nc2)c(F)c1` (some centres not stated): the MIC worked out at 1 mg/L (≈ 2.13 µM) against Staphylococcus aureus, 0.25 mg/L (≈ 0.534 µM) in the data set with Streptococcus pneumoniae [4], 2 mg/L (≈ 4.27 µM) against Streptococcus pneumoniae [5] and 4 mg/L (≈ 8.54 µM) in the data set on Haemophilus influenzae. Besides, the solubility (kinetic) in data set [6] is greater than 400 µM. Further, in the data set listed under Homo sapiens, the fraction unbound is 0.67.

In the case of `O=C1O[C@@H](Cn2ccnn2)CN1c1ccc(-c2cccnc2)c(F)c1`, the MIC with Staphylococcus aureus is 0.25 mg/L (≈ 0.737 µM); against Streptococcus pneumoniae [4] it was less than 0.06 mg/L; against Streptococcus pneumoniae [5], 1 mg/L (≈ 2.95 µM); against Haemophilus influenzae it was 2 mg/L (≈ 5.89 µM). Besides, the kinetic solubility in data set [6] was 12.5 µM (≈ 4.24 µg/mL). This compound also had a pKi in [7] greater than 6.52. In addition, the pIC50 on Cytochrome P450 1A2 was less than 4.70; on Cytochrome P450 2C9, less than 4.70; at Cytochrome P450 2C19 it was less than 4.70; on Cytochrome P450 2D6, 5.18; on Cytochrome P450 3A4, 5.17.

As for `O=C1O[C@@H](Cn2ccnn2)CN1c1ccc(-c2ccc(CO)nc2)c(F)c1`, the MIC against Staphylococcus aureus was found to be 0.25 mg/L (≈ 0.677 µM); in the data set on Streptococcus pneumoniae [4], 0.13 mg/L (≈ 0.352 µM); in the data set on Streptococcus pneumoniae [5], 1 mg/L (≈ 2.71 µM); in the data set on Haemophilus influenzae, 1 mg/L (≈ 2.71 µM). The compound further had a kinetic solubility in data set [6] of 100 µM (≈ 36.9 µg/mL). In addition, the pIC50 on Cytochrome P450 1A2, at Cytochrome P450 2C9, at Cytochrome P450 2C19, at Cytochrome P450 2D6 and on Cytochrome P450 3A4 was less than 4.70 in each case.
